# Measurements published in ChEMBL document CHEMBL3421533, “The Discovery of Orally Bioavailable Tyrosine Threonine Kinase (TTK) Inhibitors: 3-(4-(heterocyclyl)phenyl)-1H-indazole-5-carboxamides as Anticancer Agents” (J Med Chem, 2015).
# Calls of active or inactive are those of the source. The calls are words filed in the database; no cut-off is given here.
# Experiments:
# [1] = (§1) Half life in rat liver microsomes at 1 uM by LC-MS analysis; format: ADME; conditions: liver microsomes
# MDA-MB-468 = test: Cytotoxicity against human MDA-MB-468 cells after 5 days by sulforhodamine B assay; format: functional
# How it was run: (§2)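 Cancer lines were seeded at 800–6000 cells per well according to growth rate, 24 h before compound overlay. After culture, cells were fixed in situ and stained with sulforhodamine B. GI50 values were derived by curve fitting.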
# [2] = molecular target: Vascular endothelial growth factor receptor 2 (Homo sapiens, UniProt P35968); test: Inhibition of recombinant KDR (unknown origin) preincubated for 15 mins prior to ATP addition by FRET-based homogenous assay
# [3] = Cytotoxicity against human HCT116 cells after 5 days by sulforhodamine B assay; format: functional, HCT-116; how it was run: as §2
# Aurora kinase A = molecular target: T1, Aurora kinase A (Homo sapiens, UniProt O14965); test: Inhibition of recombinant AURKA (unknown origin) preincubated for 15 mins prior to ATP addition by FRET-based homogenous assay
# T1 sequence (O14965 whole entry): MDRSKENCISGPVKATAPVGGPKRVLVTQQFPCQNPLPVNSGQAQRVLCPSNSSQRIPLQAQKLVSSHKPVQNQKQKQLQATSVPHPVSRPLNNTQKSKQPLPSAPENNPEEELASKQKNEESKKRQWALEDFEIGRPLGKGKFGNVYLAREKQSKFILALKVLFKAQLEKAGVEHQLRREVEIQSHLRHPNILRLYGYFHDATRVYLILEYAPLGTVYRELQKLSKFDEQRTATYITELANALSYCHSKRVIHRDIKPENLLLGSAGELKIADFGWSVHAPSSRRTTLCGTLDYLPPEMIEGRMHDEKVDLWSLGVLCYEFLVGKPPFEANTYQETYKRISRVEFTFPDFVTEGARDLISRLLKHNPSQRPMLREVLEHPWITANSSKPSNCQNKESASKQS
# [4] = (§3) Half life in mouse liver microsomes at 1 uM by LC-MS analysis; format: ADME; conditions: liver microsomes
# [5] = molecular target: T2, Dual specificity protein kinase TTK (Homo sapiens, UniProt P33981); test: Inhibition of amino terminal GST-fused full length human TTK using His6-SUMO-TTK-N as substrate preincubated for 15 mins prior to ATP addition by indirect ELISA detection system
# T2 sequence (P33981 whole entry): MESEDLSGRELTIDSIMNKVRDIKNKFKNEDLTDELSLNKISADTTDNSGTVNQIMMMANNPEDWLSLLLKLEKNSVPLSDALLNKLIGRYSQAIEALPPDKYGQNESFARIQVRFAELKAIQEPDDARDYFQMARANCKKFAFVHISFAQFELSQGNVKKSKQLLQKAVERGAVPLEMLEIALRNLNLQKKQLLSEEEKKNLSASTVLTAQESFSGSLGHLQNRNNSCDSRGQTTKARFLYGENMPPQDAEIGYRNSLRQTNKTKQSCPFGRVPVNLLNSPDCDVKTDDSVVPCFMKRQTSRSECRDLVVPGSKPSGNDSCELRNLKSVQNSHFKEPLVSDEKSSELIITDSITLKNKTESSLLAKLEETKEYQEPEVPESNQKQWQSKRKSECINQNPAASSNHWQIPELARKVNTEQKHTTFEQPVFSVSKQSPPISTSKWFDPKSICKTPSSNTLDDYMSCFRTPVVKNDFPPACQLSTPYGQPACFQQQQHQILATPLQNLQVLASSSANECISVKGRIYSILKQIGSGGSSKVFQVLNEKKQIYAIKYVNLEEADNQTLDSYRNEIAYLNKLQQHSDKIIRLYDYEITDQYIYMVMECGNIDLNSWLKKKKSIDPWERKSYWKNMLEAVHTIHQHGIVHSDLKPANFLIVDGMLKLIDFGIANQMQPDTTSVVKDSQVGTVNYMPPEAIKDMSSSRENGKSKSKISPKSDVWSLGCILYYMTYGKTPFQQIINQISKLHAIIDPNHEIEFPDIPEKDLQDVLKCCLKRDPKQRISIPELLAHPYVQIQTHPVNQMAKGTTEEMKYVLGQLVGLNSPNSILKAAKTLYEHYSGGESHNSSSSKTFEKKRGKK
# [6] = molecular target: Aurora kinase B/Inner centromere protein (Homo sapiens, UniProt Q96GD4); test: Inhibition of AURKB/INCENP (unknown origin) preincubated for 15 mins prior to ATP addition by FRET-based homogenous assay; format: protein-complex assay
# How it was run: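 The enzyme was AURKB/INCENP in a FRET-based homogeneous assay run to kit specifications, with ATP at 128 μM. […] Each IC50 came from a single determination, reported with its standard fitting error.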
# [7] = Induction of apoptosis in human HCT116 cells assessed as upregulation of phospho-H2AX level after 24 hrs; format: functional, cell-based; conditions: HCT-116
# [8] = Cell cycle arrest in human HCT116 cells assessed as 8N cells at 0.05 uM measured at 48 hrs by flow cytometric analysis relative to control; format: functional, cell-based; conditions: HCT-116
# How it was run: (§4)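 HCT116 cells in 6-well plates were exposed to compound or DMSO for 48 h at 37 °C, 5% CO₂. Cells were trypsinized, fixed in cold 70% ethanol and stained overnight at 4 °C with 50 μg/mL propidium iodide plus RNaseA. DNA content was read by flow cytometry, and 8N and 16N fractions were normalized to the DMSO control.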
# [9] = Cell cycle arrest in human HCT116 cells assessed as 8N cells at 0.5 uM measured at 48 hrs by flow cytometric analysis relative to control; format: functional, cell-based; conditions: HCT-116; how it was run: as §4
# [10] = Cell cycle arrest in human HCT116 cells assessed as 16N cells at 0.05 uM measured at 48 hrs by flow cytometric analysis relative to control; format: functional, cell-based; conditions: HCT-116; how it was run: as §4
# HCT-116 [11] = test: Induction of cytokinesis with gain or loss in chromosomes in human HCT116 cells at 500 nM after 28 hrs by DAPI-staining based fluorescence microscopic analysis; format: functional, cell-based
# HCT-116 [12] = test: Cytotoxicity against human HCT116 cells assessed as decrease in cell viability after 24 hrs; format: functional, cell-based
# HCT-116 [13] = test: Induction of apoptosis in human HCT116 cells assessed as induction of PARP cleavage after 24 hrs; format: functional, cell-based
# [14] = Cell cycle arrest in human HCT116 cells assessed as 16N cells at 3 uM measured at 48 hrs by flow cytometric analysis relative to control; format: functional, cell-based; conditions: HCT-116; how it was run: as §4
# [15] = Induction of apoptosis in human HCT116 cells assessed as upregulation of p53 level after 24 hrs; format: functional, cell-based; conditions: HCT-116
# [16] = Cell cycle arrest in human HCT116 cells assessed as 8N cells at 0.1 uM measured at 48 hrs by flow cytometric analysis relative to control; format: functional, cell-based; conditions: HCT-116; how it was run: as §4
# [17] = Cell cycle arrest in human HCT116 cells assessed as 8N cells at 1 uM measured at 48 hrs by flow cytometric analysis relative to control; format: functional, cell-based; conditions: HCT-116; how it was run: as §4
# [18] = Cell cycle arrest in human HCT116 cells assessed as 8N cells at 3 uM measured at 48 hrs by flow cytometric analysis relative to control; format: functional, cell-based; conditions: HCT-116; how it was run: as §4
# [19] = Cell cycle arrest in human HCT116 cells assessed as 8N cells at 0.2 uM measured at 48 hrs by flow cytometric analysis relative to control; format: functional, cell-based; conditions: HCT-116; how it was run: as §4
# [20] = Cell cycle arrest in human HCT116 cells assessed as 16N cells at 1 uM measured at 48 hrs by flow cytometric analysis relative to control; format: functional, cell-based; conditions: HCT-116; how it was run: as §4
# [21] = Cell cycle arrest in human HCT116 cells assessed as 16N cells at 0.1 uM measured at 48 hrs by flow cytometric analysis relative to control; format: functional, cell-based; conditions: HCT-116; how it was run: as §4
# [22] = Cell cycle arrest in human HCT116 cells assessed as 16N cells at 0.5 uM measured at 48 hrs by flow cytometric analysis relative to control; format: functional, cell-based; conditions: HCT-116; how it was run: as §4
# [23] = Cell cycle arrest in human HCT116 cells assessed as 16N cells at 0.2 uM measured at 48 hrs by flow cytometric analysis relative to control; format: functional, cell-based; conditions: HCT-116; how it was run: as §4
# Cytochrome P450 3A4 = Cytochrome P450 3A4 (Homo sapiens, UniProt P08684); test: Inhibition of human CYP3A4 using BFC as substrate preincubated for 10 mins followed by enzyme/substrate addition measured after 30 mins by fluorescence assay; format: ADME
# [24] = Cytotoxicity against human OVCAR3 cells after 5 days by sulforhodamine B assay; format: functional, OVCAR-3
# [25] = Clearance in Sprague-Dawley rat at 1 mg/kg, iv by LC-MS/MS analysis; format: ADME, organism-based; design: dose 1 mg/kg, route intravenous; conditions: in vivo
# [26] = Half life in Sprague-Dawley rat at 1 mg/kg, iv by LC-MS/MS analysis; format: ADME, organism-based; design: dose 1 mg/kg, route intravenous; conditions: in vivo
# Liver microsome = test: as §1; format: ADME; conditions: microsomes, 1 µM
# [27] = AUCinfinity in Sprague-Dawley rat at 1 mg/kg, iv by LC-MS/MS analysis; format: ADME, organism-based; design: time infinity, dose 1 mg/kg, route intravenous; conditions: plasma
# [28] = AUCinfinity in Sprague-Dawley rat at 5 mg/kg, po by LC-MS/MS analysis; format: ADME, organism-based; design: time infinity, dose 5 mg/kg, route oral; conditions: plasma
# [29] = Cmax in athymic CD1 nude mouse at 10 mg/kg, po by LC-MS/MS analysis; format: ADME, organism-based; design: dose 10 mg/kg, route oral; conditions: athymic CD1 nude, in vivo
# [30] = AUCinfinity in athymic CD1 nude mouse at 10 mg/kg, po by LC-MS/MS analysis; format: ADME, organism-based, Plasma; design: time infinity, dose 10 mg/kg, route oral; conditions: athymic CD1 nude, plasma
# [31] = Oral bioavailability in Sprague-Dawley rat at 5 mg/kg by LC-MS/MS analysis; format: ADME, organism-based; conditions: in vivo
# Liver = test: as §3; format: ADME; conditions: microsomes, 1 µM
# [32] = Homo sapiens, MDA-MB-468, 120 h
# Vascular endothelial growth factor receptor 2, sequence (P35968 whole entry): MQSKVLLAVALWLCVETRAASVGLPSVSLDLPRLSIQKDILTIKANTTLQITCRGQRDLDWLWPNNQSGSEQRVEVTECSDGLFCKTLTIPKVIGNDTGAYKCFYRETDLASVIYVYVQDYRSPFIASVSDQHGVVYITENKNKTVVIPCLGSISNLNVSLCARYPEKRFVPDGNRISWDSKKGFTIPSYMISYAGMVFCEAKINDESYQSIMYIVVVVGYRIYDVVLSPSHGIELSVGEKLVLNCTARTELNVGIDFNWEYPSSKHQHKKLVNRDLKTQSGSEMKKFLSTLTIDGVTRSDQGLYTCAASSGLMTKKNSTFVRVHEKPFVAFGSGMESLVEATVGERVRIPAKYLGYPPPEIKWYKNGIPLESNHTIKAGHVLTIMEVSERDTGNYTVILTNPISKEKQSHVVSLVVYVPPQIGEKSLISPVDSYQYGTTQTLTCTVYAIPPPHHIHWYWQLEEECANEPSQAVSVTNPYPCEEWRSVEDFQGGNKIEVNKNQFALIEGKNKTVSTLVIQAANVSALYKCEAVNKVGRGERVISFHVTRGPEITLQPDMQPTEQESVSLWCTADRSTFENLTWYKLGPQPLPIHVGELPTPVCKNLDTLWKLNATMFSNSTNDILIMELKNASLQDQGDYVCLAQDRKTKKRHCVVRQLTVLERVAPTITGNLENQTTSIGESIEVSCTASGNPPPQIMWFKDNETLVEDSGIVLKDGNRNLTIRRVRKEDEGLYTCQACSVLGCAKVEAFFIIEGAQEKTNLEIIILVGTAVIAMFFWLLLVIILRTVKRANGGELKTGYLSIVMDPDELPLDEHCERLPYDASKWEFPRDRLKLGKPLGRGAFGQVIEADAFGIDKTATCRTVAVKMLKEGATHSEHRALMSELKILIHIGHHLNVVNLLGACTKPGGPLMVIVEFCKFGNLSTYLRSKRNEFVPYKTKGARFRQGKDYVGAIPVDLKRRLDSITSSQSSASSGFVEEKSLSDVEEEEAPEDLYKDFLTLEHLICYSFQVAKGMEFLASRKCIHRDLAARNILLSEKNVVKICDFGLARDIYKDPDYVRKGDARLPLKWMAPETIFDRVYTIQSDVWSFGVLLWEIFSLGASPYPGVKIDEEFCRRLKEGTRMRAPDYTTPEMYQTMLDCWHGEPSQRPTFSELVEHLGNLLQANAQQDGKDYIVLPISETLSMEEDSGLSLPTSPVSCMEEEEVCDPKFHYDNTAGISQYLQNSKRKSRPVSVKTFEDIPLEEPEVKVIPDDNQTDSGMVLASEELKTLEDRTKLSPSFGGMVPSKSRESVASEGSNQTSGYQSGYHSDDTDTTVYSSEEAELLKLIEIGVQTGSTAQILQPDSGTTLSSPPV
# Aurora kinase B/Inner centromere protein, sequence (Q96GD4 whole entry): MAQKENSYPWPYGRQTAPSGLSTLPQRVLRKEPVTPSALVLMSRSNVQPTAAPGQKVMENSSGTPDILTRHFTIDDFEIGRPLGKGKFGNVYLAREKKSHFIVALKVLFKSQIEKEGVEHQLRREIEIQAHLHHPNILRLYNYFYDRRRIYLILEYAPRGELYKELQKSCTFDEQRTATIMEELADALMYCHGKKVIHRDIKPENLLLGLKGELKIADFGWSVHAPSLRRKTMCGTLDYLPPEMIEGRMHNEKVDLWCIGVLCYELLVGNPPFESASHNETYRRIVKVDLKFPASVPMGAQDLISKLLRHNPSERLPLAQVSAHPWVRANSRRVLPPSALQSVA
# Aurora kinase B/Inner centromere protein, sequence (Q9NQS7 whole entry, further chain): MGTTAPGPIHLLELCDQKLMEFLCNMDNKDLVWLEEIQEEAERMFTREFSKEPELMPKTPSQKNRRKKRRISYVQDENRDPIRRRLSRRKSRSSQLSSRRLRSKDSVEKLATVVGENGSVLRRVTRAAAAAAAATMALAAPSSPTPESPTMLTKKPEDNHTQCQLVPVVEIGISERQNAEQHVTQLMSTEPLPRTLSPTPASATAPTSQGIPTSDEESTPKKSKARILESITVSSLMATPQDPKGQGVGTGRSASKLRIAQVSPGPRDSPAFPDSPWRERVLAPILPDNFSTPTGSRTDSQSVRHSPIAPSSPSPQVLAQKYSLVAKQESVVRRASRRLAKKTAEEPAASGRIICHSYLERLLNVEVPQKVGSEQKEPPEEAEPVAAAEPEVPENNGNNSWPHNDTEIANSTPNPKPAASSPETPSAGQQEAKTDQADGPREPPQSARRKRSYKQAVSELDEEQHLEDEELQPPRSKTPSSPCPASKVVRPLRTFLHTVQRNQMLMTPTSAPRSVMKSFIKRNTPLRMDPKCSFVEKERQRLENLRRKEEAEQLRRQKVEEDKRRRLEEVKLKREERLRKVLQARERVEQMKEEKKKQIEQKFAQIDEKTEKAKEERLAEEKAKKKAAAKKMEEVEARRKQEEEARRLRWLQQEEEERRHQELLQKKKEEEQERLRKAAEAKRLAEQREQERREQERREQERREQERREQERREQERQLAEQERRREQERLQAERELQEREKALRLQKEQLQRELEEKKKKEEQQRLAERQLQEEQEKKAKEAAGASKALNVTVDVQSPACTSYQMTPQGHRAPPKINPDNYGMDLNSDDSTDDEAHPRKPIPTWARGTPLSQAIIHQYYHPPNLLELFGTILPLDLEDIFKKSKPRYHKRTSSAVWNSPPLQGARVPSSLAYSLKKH
# Cytochrome P450 3A4, sequence (P08684 whole entry): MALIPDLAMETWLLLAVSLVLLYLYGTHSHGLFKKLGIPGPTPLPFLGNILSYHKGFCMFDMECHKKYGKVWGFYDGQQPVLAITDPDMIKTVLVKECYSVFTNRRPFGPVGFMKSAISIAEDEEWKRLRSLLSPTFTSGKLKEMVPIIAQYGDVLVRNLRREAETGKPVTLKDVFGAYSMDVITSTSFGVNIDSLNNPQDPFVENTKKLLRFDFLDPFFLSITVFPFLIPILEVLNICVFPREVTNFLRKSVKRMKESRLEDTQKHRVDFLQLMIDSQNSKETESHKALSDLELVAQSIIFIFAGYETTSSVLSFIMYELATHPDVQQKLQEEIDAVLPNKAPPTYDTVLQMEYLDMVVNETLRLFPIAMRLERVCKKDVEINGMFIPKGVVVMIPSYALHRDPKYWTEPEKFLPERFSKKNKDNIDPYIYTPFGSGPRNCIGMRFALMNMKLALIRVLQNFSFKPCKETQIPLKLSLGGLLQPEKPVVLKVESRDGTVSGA
compound,measurement,setting,value
O=C(CC1(N2CCOCC2)CCCCC1)Nc1ccc2[nH]nc(-c3ccc(N4CCOCC4)cc3)c2c1,half-life at 1 µM,[1],10 min
same,GI50,MDA-MB-468; [32],440 nM
same,IC50,[2],1200 nM
same,GI50,"[3]; Homo sapiens, HCT-116, 120 h",94 nM
same,IC50,Aurora kinase A,2100 nM
same,half-life at 1 µM,[4],5.8 min
same,IC50,[5],12 nM
O=C(NCC1(N2CCOCC2)CCCCC1)c1ccc2[nH]nc(-c3ccc(N4CCOCC4)cc3)c2c1,half-life at 1 µM,[1],1.5 min
same,GI50,MDA-MB-468; [32],190 nM
same,IC50,[2],3800 nM
same,GI50,"[3]; Homo sapiens, HCT-116, 120 h",39 nM
same,IC50,Aurora kinase A,2300 nM
same,half-life at 1 µM,[4],1.7 min
same,IC50,[6],750 nM
same,IC50,[5],7.7 nM
CN1CCC(Oc2ccc(-c3n[nH]c4ccc(NC(=O)C(c5ccsc5)C5CCCC5)cc34)cc2)CC1 (racemic),half-life at 1 µM,[1],15 min
same,GI50,MDA-MB-468; [32],190 nM
same,GI50,"[3]; Homo sapiens, HCT-116, 120 h",59 nM
same,IC50,Aurora kinase A,2300 nM
same,half-life at 1 µM,[4],29 min
same,IC50,[5],8 nM
CN1CCC(Oc2ccc(-c3n[nH]c4ccc(C(=O)NC(c5ccsc5)C5CCCC5)cc34)cc2)CC1 (racemic),half-life at 1 µM,[1],24 min
same,GI50,MDA-MB-468; [32],90 nM
same,IC50,[2],2900 nM
same,GI50,"[3]; Homo sapiens, HCT-116, 120 h",17 nM
same,IC50,Aurora kinase A,2000 nM
same,half-life at 1 µM,[4],21 min
same,IC50,[5],2.7 nM
O=C(N[C@@H](c1ccccn1)C1CC1)c1ccc2[nH]nc(-c3ccc(N4[C@H]5CC[C@H]4CC(O)C5)cc3)c2c1 (stereo in doubt; 75),Activity,[7],Active
same,Activity,[8],1%
same,Activity,[9],8.3%
same,Activity,[10],0%
same,Activity,HCT-116 [11],Active
same,Activity,HCT-116 [12],Active
same,Activity,HCT-116 [13],Active
same,Activity,[14],2.9%
same,Activity,[15],Active
same,Activity,[16],1.8%
same,Activity,[17],7.9%
same,Activity,[18],9.4%
same,Activity,[19],5.8%
same,Activity,[20],2.3%
same,Activity,[21],0.2%
same,Activity,[22],2.7%
same,Activity,[23],1.4%
O=C(N[C@H](c1ccccn1)C1CCCC1)c1ccc2[nH]nc(-c3ccc(N4[C@H]5CC[C@H]4CC(O)C5)cc3)c2c1 (stereo in doubt; 76),IC50,Cytochrome P450 3A4,820 nM
same,GI50,[24],50 nM
same,clearance,[25],91 mL/min/kg
same,half-life,[26],46.8 min
same,t1/2,Liver microsome,> 60 min
same,AUC(0-inf),[27],190 ng·h/mL
same,GI50,MDA-MB-468,20 nM
same,AUC(0-inf),[28],130 ng·h/mL
same,Cmax,[29],1500 ng/mL
same,AUC(0-inf),[30],2600 ng·h/mL
same,bioavailability,[31],13%
same,GI50,[3],8 nM
same,half-life at 1 µM,[4],> 60 min
same,IC50,[6],> 6300 nM
same,IC50,[5],4.3 nM
O=C(N[C@H](c1ccccn1)C1CCCC1)c1ccc2[nH]nc(-c3ccc(N4[C@H]5CC[C@H]4CC(O)C5)cc3)c2c1 (stereo in doubt; 88),IC50,Cytochrome P450 3A4,800 nM
same,GI50,[24],130 nM
same,t1/2,Liver microsome,21 min
same,GI50,MDA-MB-468,74 nM
same,GI50,[3],38 nM
same,t1/2,Liver,35 min
same,IC50,[6],6600 nM
same,IC50,[5],1.8 nM
